According to ChEMBL document CHEMBL4715736, “Identification of anticancer agents based on the thieno[2,3-b]pyridine and 1H-pyrazole molecular scaffolds” (2016):

Tested on: CCRF-CEM
Assay: Growth inhibition of human CCRF-CEM cells assessed as cell growth at 10 uM incubated for 48 hrs by sulforhodamine B assay relative to control
Type: functional
Conditions: read-out: Activity
Summary of the method: (§1)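 NCI Developmental Therapeutics Program NCI60 panel. Compounds that were active in the 10 µM one-dose screen went on to dose–response testing. Growth at each concentration is expressed relative to untreated control (100%). GI50 (concentration giving 50% of maximal inhibition of proliferation) and TGI (concentration giving total growth inhibition) were derived from the curves.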

Compound	growth at 10 µM
Cc1cccc(NC(=O)c2sc3nc4c(cc3c2N)C(=O)CCC4)c1	24%

Tested on: MOLT-4
Assay: Growth inhibition of human MOLT-4 cells assessed as cell growth at 10 uM incubated for 48 hrs by sulforhodamine B assay relative to control
Type: functional
Conditions: read-out: Activity
Summary of the method: (§2)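 Submitted to the NCI Developmental Therapeutics Program for the NCI60 human tumour cell line panel. First screen at a single 10 µM concentration. Read-out is growth relative to untreated control cells set at 100%.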

Compound	growth at 10 µM
Cc1cccc(NC(=O)c2sc3nc4c(cc3c2N)C(=O)CCC4)c1	42%

Tested on: A549
Assay: Growth inhibition of human A549/ATCC cells assessed as cell growth at 10 uM incubated for 48 hrs by sulforhodamine B assay relative to control
Type: functional
Conditions: read-out: Activity
Summary of the method: as §1

Compound	growth at 10 µM
Cc1cccc(NC(=O)c2sc3nc4c(cc3c2N)C(=O)CCC4)c1	23%

Tested on: HOP-62
Assay: Growth inhibition of human HOP-62 cells assessed as cell growth at 10 uM incubated for 48 hrs by sulforhodamine B assay relative to control
Type: functional
Conditions: read-out: Activity
Summary of the method: as §2

Compound	growth at 10 µM
Cc1cccc(NC(=O)c2sc3nc4c(cc3c2N)C(=O)CCC4)c1	8%

Tested on: HOP-92
Assay: Growth inhibition of human HOP-92 cells assessed as cell growth at 10 uM incubated for 48 hrs by sulforhodamine B assay relative to control
Type: functional
Conditions: read-out: Activity
Summary of the method: as §2

Compound	growth at 10 µM
Cc1cccc(NC(=O)c2sc3nc4c(cc3c2N)C(=O)CCC4)c1	35%

Tested on: NCI-H226
Assay: Growth inhibition of human NCI-H226 cells assessed as cell growth at 10 uM incubated for 48 hrs by sulforhodamine B assay relative to control
Type: functional
Conditions: read-out: Activity
Summary of the method: as §2

Compound	growth at 10 µM
Cc1cccc(NC(=O)c2sc3nc4c(cc3c2N)C(=O)CCC4)c1	43%

Tested on: NCI-H322M
Assay: Growth inhibition of human NCI-H322M cells assessed as cell growth at 10 uM incubated for 48 hrs by sulforhodamine B assay relative to control
Type: functional
Conditions: read-out: Activity
Summary of the method: as §2

Compound	growth at 10 µM
Cc1cccc(NC(=O)c2sc3nc4c(cc3c2N)C(=O)CCC4)c1	37.2%

Tested on: NCI-H460
Assay: Growth inhibition of human NCI-H460 cells assessed as cell growth at 10 uM incubated for 48 hrs by sulforhodamine B assay relative to control
Type: functional
Conditions: read-out: Activity
Summary of the method: as §2

Compound	growth at 10 µM
Cc1cccc(NC(=O)c2sc3nc4c(cc3c2N)C(=O)CCC4)c1	5%

Tested on: HCT-116
Assay: Growth inhibition of human HCT-116 cells assessed as cell growth at 10 uM incubated for 48 hrs by sulforhodamine B assay relative to control
Type: functional
Conditions: read-out: Activity
Summary of the method: as §2

Compound	growth at 10 µM
Cc1cccc(NC(=O)c2sc3nc4c(cc3c2N)C(=O)CCC4)c1	20%

Tested on: HCT-15
Assay: Growth inhibition of human HCT-15 cells assessed as cell growth at 10 uM incubated for 48 hrs by sulforhodamine B assay relative to control
Type: functional
Conditions: read-out: Activity
Summary of the method: as §2

Compound	growth at 10 µM
Cc1cccc(NC(=O)c2sc3nc4c(cc3c2N)C(=O)CCC4)c1	18%

Tested on: KM12
Assay: Growth inhibition of human KM12 cells assessed as cell growth at 10 uM incubated for 48 hrs by sulforhodamine B assay relative to control
Type: functional
Conditions: read-out: Activity
Summary of the method: as §2

Compound	growth at 10 µM
Cc1cccc(NC(=O)c2sc3nc4c(cc3c2N)C(=O)CCC4)c1	13%

Tested on: SF-295
Assay: Growth inhibition of human SF-295 cells assessed as cell growth at 10 uM incubated for 48 hrs by sulforhodamine B assay relative to control
Type: functional
Conditions: read-out: Activity
Summary of the method: (§3)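 Run by the NCI Developmental Therapeutics Program as part of its 60-line human tumour panel. Each compound tested at a single 10 µM dose. Growth expressed as % relative to untreated control cells (100%).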

Compound	growth at 10 µM
Cc1cccc(NC(=O)c2sc3nc4c(cc3c2N)C(=O)CCC4)c1	7%

Tested on: SF-539
Assay: Growth inhibition of human SF-539 cells assessed as cell growth at 10 uM incubated for 48 hrs by sulforhodamine B assay relative to control
Type: functional
Conditions: read-out: Activity
Summary of the method: as §3

Compound	growth at 10 µM
Cc1cccc(NC(=O)c2sc3nc4c(cc3c2N)C(=O)CCC4)c1	-61%

Tested on: SNB-75
Assay: Growth inhibition of human SNB-75 cells assessed as cell growth at 10 uM incubated for 48 hrs by sulforhodamine B assay relative to control
Type: functional
Conditions: read-out: Activity
Summary of the method: as §3

Compound	growth at 10 µM
Cc1cccc(NC(=O)c2sc3nc4c(cc3c2N)C(=O)CCC4)c1	4.87%

Tested on: U-251
Assay: Growth inhibition of human U-251 cells assessed as cell growth at 10 uM incubated for 48 hrs by sulforhodamine B assay relative to control
Type: functional
Conditions: read-out: Activity
Summary of the method: as §3

Compound	growth at 10 µM
Cc1cccc(NC(=O)c2sc3nc4c(cc3c2N)C(=O)CCC4)c1	6%

Tested on: Malme-3M
Assay: Growth inhibition of human Malme-3M cells assessed as cell growth at 10 uM incubated for 48 hrs by sulforhodamine B assay relative to control
Type: functional
Conditions: read-out: Activity
Summary of the method: as §2

Compound	growth at 10 µM
Cc1cccc(NC(=O)c2sc3nc4c(cc3c2N)C(=O)CCC4)c1	14%

Tested on: M14
Assay: Growth inhibition of human M14 cells assessed as cell growth at 10 uM incubated for 48 hrs by sulforhodamine B assay relative to control
Type: functional
Conditions: read-out: Activity
Summary of the method: as §2

Compound	growth at 10 µM
Cc1cccc(NC(=O)c2sc3nc4c(cc3c2N)C(=O)CCC4)c1	4%

Tested on: MDA-MB-435
Assay: Growth inhibition of human MDA-MB-435 cells assessed as cell growth at 10 uM incubated for 48 hrs by sulforhodamine B assay relative to control
Type: functional
Conditions: read-out: Activity
Summary of the method: as §2

Compound	growth at 10 µM
Cc1cccc(NC(=O)c2sc3nc4c(cc3c2N)C(=O)CCC4)c1	-65%

Tested on: SK-MEL-28
Assay: Growth inhibition of human SK-MEL-28 cells assessed as cell growth at 10 uM incubated for 48 hrs by sulforhodamine B assay relative to control
Type: functional
Conditions: read-out: Activity
Summary of the method: as §3

Compound	growth at 10 µM
Cc1cccc(NC(=O)c2sc3nc4c(cc3c2N)C(=O)CCC4)c1	34%

Tested on: SK-MEL-5
Assay: Growth inhibition of human SK-MEL-5 cells assessed as cell growth at 10 uM incubated for 48 hrs by sulforhodamine B assay relative to control
Type: functional
Conditions: read-out: Activity
Summary of the method: as §3

Compound	growth at 10 µM
Cc1cccc(NC(=O)c2sc3nc4c(cc3c2N)C(=O)CCC4)c1	6%

Tested on: UACC-257
Assay: Growth inhibition of human UACC-257 cells assessed as cell growth at 10 uM incubated for 48 hrs by sulforhodamine B assay relative to control
Type: functional
Conditions: read-out: Activity
Summary of the method: as §3

Compound	growth at 10 µM
Cc1cccc(NC(=O)c2sc3nc4c(cc3c2N)C(=O)CCC4)c1	37%

Tested on: UACC-62
Assay: Growth inhibition of human UACC-62 cells assessed as cell growth at 10 uM incubated for 48 hrs by sulforhodamine B assay relative to control
Type: functional
Conditions: read-out: Activity
Summary of the method: as §3

Compound	growth at 10 µM
Cc1cccc(NC(=O)c2sc3nc4c(cc3c2N)C(=O)CCC4)c1	14%

Tested on: IGROV-1
Assay: Growth inhibition of human IGROV-1 cells assessed as cell growth at 10 uM incubated for 48 hrs by sulforhodamine B assay relative to control
Type: functional
Conditions: read-out: Activity
Summary of the method: as §2

Compound	growth at 10 µM
Cc1cccc(NC(=O)c2sc3nc4c(cc3c2N)C(=O)CCC4)c1	-4.52%

Tested on: OVCAR-3
Assay: Growth inhibition of human OVCAR-3 cells assessed as cell growth at 10 uM incubated for 48 hrs by sulforhodamine B assay relative to control
Type: functional
Conditions: read-out: Activity
Summary of the method: as §3

Compound	growth at 10 µM
Cc1cccc(NC(=O)c2sc3nc4c(cc3c2N)C(=O)CCC4)c1	-22%

Tested on: OVCAR-5
Assay: Growth inhibition of human OVCAR-5 cells assessed as cell growth at 10 uM incubated for 48 hrs by sulforhodamine B assay relative to control
Type: functional
Conditions: read-out: Activity
Summary of the method: as §3

Compound	growth at 10 µM
Cc1cccc(NC(=O)c2sc3nc4c(cc3c2N)C(=O)CCC4)c1	32%

Tested on: NCI/ADR-RES
Assay: Growth inhibition of human NCI/ADR-RES cells assessed as cell growth at 10 uM incubated for 48 hrs by sulforhodamine B assay relative to control
Type: functional
Conditions: read-out: Activity
Summary of the method: as §2

Compound	growth at 10 µM
Cc1cccc(NC(=O)c2sc3nc4c(cc3c2N)C(=O)CCC4)c1	5%

Tested on: A498
Assay: Growth inhibition of human A498 cells assessed as cell growth at 10 uM incubated for 48 hrs by sulforhodamine B assay relative to control
Type: functional
Conditions: read-out: Activity
Summary of the method: as §1

Compound	growth at 10 µM
Cc1cccc(NC(=O)c2sc3nc4c(cc3c2N)C(=O)CCC4)c1	-12.2%

Tested on: RXF 393
Assay: Growth inhibition of human RXF 393 cells assessed as cell growth at 10 uM incubated for 48 hrs by sulforhodamine B assay relative to control
Type: functional
Conditions: read-out: Activity
Summary of the method: as §3

Compound	growth at 10 µM
Cc1cccc(NC(=O)c2sc3nc4c(cc3c2N)C(=O)CCC4)c1	-10%

Tested on: SN12C
Assay: Growth inhibition of human SN12C cells assessed as cell growth at 10 uM incubated for 48 hrs by sulforhodamine B assay relative to control
Type: functional
Conditions: read-out: Activity
Summary of the method: as §3

Compound	growth at 10 µM
Cc1cccc(NC(=O)c2sc3nc4c(cc3c2N)C(=O)CCC4)c1	35%

Tested on: UO-31
Assay: Growth inhibition of human UO-31 cells assessed as cell growth at 10 uM incubated for 48 hrs by sulforhodamine B assay relative to control
Type: functional
Conditions: read-out: Activity
Summary of the method: as §3

Compound	growth at 10 µM
Cc1cccc(NC(=O)c2sc3nc4c(cc3c2N)C(=O)CCC4)c1	41.2%

Tested on: PC-3
Assay: Growth inhibition of human PC-3 cells assessed as cell growth at 10 uM incubated for 48 hrs by sulforhodamine B assay relative to control
Type: functional
Conditions: read-out: Activity
Summary of the method: as §3

Compound	growth at 10 µM
Cc1cccc(NC(=O)c2sc3nc4c(cc3c2N)C(=O)CCC4)c1	20%

Tested on: Hs-578T
Assay: Growth inhibition of human Hs-578T cells assessed as cell growth at 10 uM incubated for 48 hrs by sulforhodamine B assay relative to control
Type: functional
Conditions: read-out: Activity
Summary of the method: as §2

Compound	growth at 10 µM
Cc1cccc(NC(=O)c2sc3nc4c(cc3c2N)C(=O)CCC4)c1	-7%
